Laboratory results as given in ChEMBL document CHEMBL3286099, “Synthesized quercetin derivatives stimulate melanogenesis in B16 melanoma cells by influencing the expression of melanin biosynthesis proteins MITF and p38 MAPK” (Bioorg Med Chem, 2014).

How the values were obtained:
B16-F0 [1] = assay: Intracellular melanogenesis-stimulating activity in mouse B16F0 cells at 250 uM after 72 hrs by spectrophotometry relative to control; assay type: functional
B16-F0 [2] = assay: Intracellular melanogenesis-stimulating activity in mouse B16F0 cells at 125 uM after 72 hrs by spectrophotometry relative to control; assay type: functional
Outline: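 After 72 h treatment of B16-F0 cells (5.0 × 10⁴ cells/well, 24 h adherence), cells were washed with PBS and lysed in 1 M NaOH at 100 °C for 30 min to solubilise melanin. Lysate absorbance was read at 405 nm as intracellular melanin, expressed as % of DMSO control; experiments repeated twice.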

B16-F0 [3] = assay: Extracellular melanogenesis-stimulating activity in mouse B16F0 cells at 500 uM after 72 hrs by spectrophotometry relative to control; assay type: functional
[4] = Cytotoxicity against mouse B16F0 cells assessed as cell viability at 500 uM after 72 hrs by MTT assay; assay type: cell-based; details: read-out: Activity
[5] = Cytotoxicity against mouse B16F0 cells assessed as cell viability at 125 uM after 72 hrs by MTT assay; assay type: cell-based; details: read-out: Activity
Outline: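 B16-F0 murine melanoma cells in DMEM with 10% FBS, penicillin and streptomycin, at 37 °C and 5% CO₂. Seeded at 5.0 × 10⁴ cells/well, adhered 24 h, then exposed 72 h. MTT (5 mg/mL stock in PBS) added for 4 h at 37 °C, formazan taken up in isopropanol with 0.04 N HCl, A590 read. Viability given as % of DMSO control; experiments repeated twice.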

B16-F0 [6] = assay: Intracellular melanogenesis-stimulating activity in mouse B16F0 cells at 500 uM after 72 hrs by spectrophotometry relative to control; assay type: functional
B16-F0 [7] = assay: Extracellular melanogenesis-stimulating activity in mouse B16F0 cells at 250 uM after 72 hrs by spectrophotometry relative to control; assay type: functional
B16-F0 [8] = assay: Extracellular melanogenesis-stimulating activity in mouse B16F0 cells at 125 uM after 72 hrs by spectrophotometry relative to control; assay type: functional
Outline: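 B16-F0 cells were seeded at 5.0 × 10⁴ cells/well, allowed to adhere for 24 h, then treated for 72 h. Culture medium was collected and its absorbance read at 510 nm as extracellular melanin. Results are % of DMSO-treated control; experiments repeated twice.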

[9] = Cytotoxicity against mouse B16F0 cells assessed as cell viability at 250 uM after 72 hrs by MTT assay; assay type: cell-based; details: read-out: Activity

**Q.** What does the source list for `Cn1c(=O)c2nc[nH]c2n(C)c1=O.O` [THEOPHYLLINE]?
**A.** Activity (B16-F0 [1]): 131.7%; Activity (B16-F0 [2]): 127.6%; Activity (B16-F0 [3]): 204%; viability at 72 h, 500 µM [4]: 91.4%; viability at 72 h, 125 µM [5]: 95.5%; Activity (B16-F0 [6]): 166.8%; Activity (B16-F0 [7]): 183.2%; Activity (B16-F0 [8]): 170.7%; viability at 72 h, 250 µM [9]: 94.4%
